Screens as filed in PubChem.
SR-BI uptake up = enhances SR-BI lipid uptake from DiI-HDL; activation, % at 12.5 µM; CHO ldlA[mSR-BI] cells, DiI-HDL uptake fluorescence, 3 h; 100 = double the neutral-control signal; 320,000 compounds, 0.096% hits; AID 504775;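 active = mean replicate activation of at least 60% and every replicate at or above 60%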
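Assay system: CHO ldlA[mSR-BI] cells, LDL receptor-null, SR-BI overexpressing; medium: Ham's F12 with 0.5% BSA, HEPES 25 mM, pH 7.4; also added: DiI-HDL 10 µg/mL; timing: 3 h uptake period with compound, 37 °C; signal: DiI fluorescence, bottom read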
CDK5 inh = blocks human CDK5/p35 kinase activity. 330,000 compounds, 0.01% hits. Recombinant CDK5/p35, ADP-Glo luminescence, 60 min. inhibition, % at 10 µM;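 active = highest replicate inhibition of at least 50% and at least 75% of replicates reaching 50%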
PKA-R2B activ = activates the human PKA-R2B holoenzyme complex | PKA-R2B holoenzyme dissociation, Cy5-IP20 fluorescence polarization; R2B truncated from residue 108, S112A mutant; 0% DMSO only, 100% 113 µM cGMP | activation, % at 11.4 µM | AID 504700 | 340,000 compounds, 0.079% hits | P22694+P31323;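 active = activation above a cutoff set at the mean over all compounds plus 3 SD, cut at about 18% in these data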;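 note: higher means more holoenzyme dissociation and a rise in polarization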
SR-BI DiI inh = blocks mouse SR-BI lipid uptake from DiI-HDL | inhibition, % at 12.5 µM | 320,000 compounds, 0.96% hits | ldlA[mSR-BI] CHO cells, DiI-HDL uptake fluorescence, 3 h;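 active = mean replicate inhibition of at least 70% and a set share of replicates each scoring 70 or more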
dFosB activator = activators of mouse delta FosB homodimer; 340,000 compounds, 0.99% hits; P13346; activation, % at 25 µM; purified delta FosB, TAMRA-CDK5 oligo fluorescence polarization; percent of positive-control signal above neutral wells;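 active = mean activation above about 17%, with every replicate also reaching it, limit read from the data, passing the limit was not always enough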
Target sequence (P13346 whole entry, looked up): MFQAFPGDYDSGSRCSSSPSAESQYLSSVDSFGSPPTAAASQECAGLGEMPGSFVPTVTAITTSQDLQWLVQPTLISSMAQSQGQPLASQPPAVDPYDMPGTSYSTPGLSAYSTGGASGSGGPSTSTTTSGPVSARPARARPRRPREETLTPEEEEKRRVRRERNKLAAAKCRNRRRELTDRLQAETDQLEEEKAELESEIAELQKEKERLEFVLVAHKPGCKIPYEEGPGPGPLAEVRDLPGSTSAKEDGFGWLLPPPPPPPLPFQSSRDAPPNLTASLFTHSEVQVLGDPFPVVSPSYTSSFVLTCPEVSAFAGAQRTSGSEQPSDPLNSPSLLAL
PKA-R1A act = PKA-R1A complex activation; P00514+P68181; PKA-R1A dissociation, Cy5-IP20 fluorescence polarization; scaled: DMSO 0%, 113 µM cGMP 100%; activation, % at 11.4 µM; 340,000 compounds, 0.083% hits;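 active = percent activation above the mean of all tested compounds plus 3 SD, cut at about 19% in these data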;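 note: higher means more PKAc released from R1A so a rise in polarization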
R2B FP artifact = FP assay interference, PKA-R2B counter-screen; 270 compounds, 6% hits; AID 504796; activation, % at 11.4 µM; FP artifact counterscreen, fluorescence polarization; shares compounds with PKA-R2B activ; in the data active = activation above about 20%;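 note: Cy5 labelled IP20 peptide probe with compound but no PKA protein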
PKA-R2B confirm = confirmation of human PKA-R2B complex activators; shares compounds with PKA-R2B activ; fluorescence polarization, activation; activation, % at 11.4 µM; 270 compounds, 9% hits; in the data active = activation above about 19%
Of the large screens only hits and unclear results are named; the others gave an inactive call (follow-up assays come after a bar, where shown). Hits are enriched below; roughly 2.1% of the tested compounds scored in any of these assays.

CC1C(=O)Nc2ccccc2N1C(=O)c1ccc(O)cc1 (configuration not stated)	none
C=CCNc1nc2c(c(=O)[nH]c(=O)n2C)n1Cc1cccc(C)c1	PKA-R2B activ 22 | R2B FP artifact inactive | PKA-R2B confirm inactive
COc1ccc(OC)c(CC(NC(C)=O)C(=O)NC2CCN(c3c(Cc4ccccc4)c(C)nc4ncnn34)CC2)c1 (configuration not stated)	PKA-R2B activ 21.5 | R2B FP artifact inactive | PKA-R2B confirm inactive
COc1ccccc1/C=N/NC(=O)c1nnn(-c2nonc2N)c1-c1cccs1	none
COc1ccc(/C(C)=N/NC(=O)c2nnn(-c3nonc3N)c2-c2cccs2)cc1	none
Cc1cc(C)c(S(=O)(=O)NCc2nc3nc(C)cc(C)n3n2)c(C)c1	none
CC(=O)N1CCN(c2ccc(NC(=O)c3cc4ccccc4o3)cc2)CC1	none
Cc1ccc(NC(=O)C(C)SCC(=O)Nc2ccc(F)cc2)cc1S(=O)(=O)N1CCOCC1 (configuration not stated)	none
CCc1cc2c(=O)n(CC(=O)NC3CCCCC3)cnc2s1	PKA-R2B activ 18.7 | R2B FP artifact inactive | PKA-R2B confirm inactive
Cc1nc(C)c(C(=O)N(c2ccc(F)cc2)C(C(=O)NCC2CCCO2)c2ccccc2)s1 (configuration not stated)	PKA-R2B activ 20.1 | R2B FP artifact inactive | PKA-R2B confirm inactive
Cc1sc2ncnc(SCC(=O)Nc3ncccc3O)c2c1C	none
O=C(COC(=O)COc1ccc(Cl)cc1)Nc1ccc2c(c1)OCCO2	PKA-R2B activ 18.5 | R2B FP artifact inactive | PKA-R2B confirm inactive
CCN1CCCC1CN(Cc1cc2cc(C)ccc2[nH]c1=O)C(=O)Nc1ccccc1OC (configuration not stated)	PKA-R2B activ 19 (no result: SR-BI uptake up, SR-BI DiI inh) | R2B FP artifact inactive | PKA-R2B confirm inactive
Cc1cccc(C)c1N1CCN(c2nc(N(C)C)oc(=O)c2C#N)CC1	PKA-R2B activ 20.3 | R2B FP artifact inactive | PKA-R2B confirm inactive
COc1ccc(-c2c(C)nn3c(NC4CCCC4)cc(C)nc23)cc1OC	none
Cc1ccc(S(=O)(=O)N2CCCCC2)cc1NC(=O)COC(=O)C1(C)CC1(Cl)Cl (configuration not stated)	none
COc1c(-c2ccccc2)oc2c(ccc3occc32)c1=O	none
CCn1c(SCC(=O)NCCc2ccc(Cl)cc2)nnc1-c1cccs1	PKA-R2B activ 18.9 | R2B FP artifact inactive | PKA-R2B confirm inactive
Fc1ccccc1CSc1nnc2ccc(-c3ccncc3)nn12	PKA-R2B activ 19.1 (no result: SR-BI uptake up, SR-BI DiI inh) | R2B FP artifact inactive | PKA-R2B confirm inactive
O=C(CNC(=O)c1cccs1)N=Nc1c(O)[nH]c2ccc(Br)cc12	none
O=C(Nc1ccc2c(c1)CCCN2C(=O)c1ccco1)c1cc([N+](=O)[O-])ccc1Cl	none
CCOC(=O)c1cccc(-n2cccc2/C=C2\NC(=O)N(CC(=O)O)C2=O)c1	none
O=C(CCSCCC(=O)NCC1CCCO1)NCC1CCCO1 (configuration not stated)	PKA-R2B activ 20.4 | R2B FP artifact inactive | PKA-R2B confirm inactive
Cc1ccccc1NS(=O)(=O)c1cc(S(C)(=O)=O)ccc1C	PKA-R2B activ 18.7 | R2B FP artifact inactive | PKA-R2B confirm inactive
N#Cc1nc(-c2cccs2)oc1NCC1CCCO1 (configuration not stated)	PKA-R2B activ 19.0 | R2B FP artifact inactive | PKA-R2B confirm inactive
O=C(COC(=O)C1CCCCC1)Nc1cccc(F)c1	none
CCC[C@@H]1Cc2ccccc2N1C(C)=O	PKA-R2B activ 19.6 | R2B FP artifact inactive | PKA-R2B confirm inactive
O=C(NCCCNC(=O)c1c(Cl)cccc1Cl)c1c(Cl)cccc1Cl	none
COC(=O)c1ccc(/C=C/c2c(-c3ccsc3)oc3ccc(N4CCOCC4)cc23)cc1	none
Cc1ccc(NS(=O)(=O)c2cc(C(=O)N(C)C3CCN(C)CC3)ccc2Cl)cc1Cl	none
COc1ccccc1C(=O)NNC1=C(C(=O)C(F)(F)F)CCC1	none
Cc1onc(-c2ccccc2Cl)c1C(=O)NCc1cccnc1	PKA-R2B activ 20 | R2B FP artifact inactive | PKA-R2B confirm inactive
CCC(=O)Nc1ccccc1N1CCN(c2ccc(F)cc2)CC1	PKA-R2B activ 19 | R2B FP artifact inactive | PKA-R2B confirm inactive
COc1cc(C(=O)c2ccccc2C(=O)O)c(OC)c2c1CCCC2	none
CC(=O)Nc1ccc(S(=O)(=O)NCCC(=O)Nc2ccc(C)c(F)c2)cc1	none (no result: SR-BI uptake up, SR-BI DiI inh)
COc1cc(C(=O)Nc2ccc(C)c(S(=O)(=O)N(C)C)c2)ccc1OCC(=O)N1CCOCC1	none
CCN(CC)CCNC(=O)c1ccc(NC2=NC3CS(=O)(=O)CC3S2)cc1 (configuration not stated)	PKA-R2B activ 18.6 | R2B FP artifact inactive | PKA-R2B confirm inactive
Cc1cccc(C(=O)NN(C)c2nc(-c3ccccc3)nnc2C(F)(F)F)c1	none
Clc1ccc2nc(C(Cl)(Cl)Cl)[nH]c2c1	none (no result: SR-BI uptake up, CDK5 inh, SR-BI DiI inh, dFosB activator)
Cc1cc(C)cc(NC(=O)COC(=O)CC2CCCC2)c1	none
CC1C(=O)Nc2ccccc2N1C(=O)c1ccccc1 (configuration not stated)	PKA-R2B activ 19.8 | R2B FP artifact inactive | PKA-R2B confirm inactive
COc1ccccc1NC(=O)C1CCN(C(=O)C2CC(=O)N(c3ccc(C)cc3)C2)CC1 (configuration not stated)	PKA-R2B activ 20 (no result: SR-BI uptake up, SR-BI DiI inh) | R2B FP artifact inactive | PKA-R2B confirm inactive
Cc1c(Cl)c(C(=O)NC2C3CC4CC(C3)CC2C4)nn1C (configuration not stated)	PKA-R2B activ 20 | R2B FP artifact inactive | PKA-R2B confirm inactive
COc1cccc(NC(=O)N2CCN(c3nc(-c4cccc(OC)c4)cs3)CC2)c1	none (no result: SR-BI uptake up, SR-BI DiI inh)
CC(=O)c1ccc(OCC(O)CN2CCN(CC(O)COc3ccc(C(C)=O)cc3)CC2)cc1 (configuration not stated)	none
CC(C)Oc1ccc(S(=O)(=O)N2CCCCC2)cc1NC(=O)CC1OC(=O)c2ccccc21 (configuration not stated)	PKA-R2B activ 20.0 | R2B FP artifact inactive | PKA-R2B confirm inactive
